HKDC1 inh = blocks human hexokinase HKDC1 activity | Q2TB90 | recombinant HKDC1, G6PDH/diaphorase resazurin coupled fluorescence | inhibition, % at 20 µM | actives 0.16% (n = 340,000) | AID 493160;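 active = inhibition above about 35% when tested at 20 µM, limit read from the data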;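 also: plate controls were DMSO wells with enzyme for no effect and DMSO wells lacking enzyme for full effect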
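Material – in-house recombinant HK5 (HKDC1) enzyme · Quantity – HKDC1 at 5 µg/mL · Buffer or medium – pH 8.0 Tris buffer with 10 mM MgCl2 · Reagent – glucose with 1 mM ATP · Dosing – single 20 µM dose · Times – reaction time 90 min, room temperature, protected from light · Technique – resorufin fluorescence at 613 nm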
UCH37 DUB inh = inhibitors of human deubiquitinating enzyme UCH37 | Q9Y5K5 | purified proteasome/UCH37, Ub-AMC cleavage fluorescence | inhibition, % (no concentration beside the values) | actives 0.33% (n = 330,000) | AID 588478;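 active = mean inhibition over replicate wells above about 20%, limit read from the data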;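 also: 0% = compound-free wells with enzyme and 100% = wells lacking proteasome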
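Material: Human UCH37 enzyme supplied as purified proteasome complex | Schedule: 30 min preincubation with enzyme, 25 min cleavage at room temperature | Detection: AMC fluorescence 355/460 nm | Measure: % inhibition of Ub-AMC cleavage fluorescence | Controls: Wells without proteasome as full block, compound-free enzyme plus substrate as uninhibited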
CTSL1 counter = cathepsin L1 inhibition, PFM18AAP counter-screen. recombinant F. hepatica cathepsin L1, Z-Leu-Arg-MCA fluorescence. inhibition, % at 5.96 µM. actives 0.49% (n = 300,000);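 active = inhibition above the mean of all tested compounds plus 3 SD, set per screening campaign, cut at about 17% in these data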;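 also: 0% = plate median of test compound wells and 100% = 1 µM Z-Phe-Ala-diazomethylketone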
PAD4 inh = PAD4 (human) enzyme inhibition | Q9UM07 | recombinant PAD4, RCA probe fluorescence polarization | inhibition, % at 6.36 µM | actives 0.41% (n = 330,000) | AID 485272;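 active = percent inhibition above a cutoff equal to the mean of all tested compounds plus 3 SD, cut at about 15% in these data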;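 also: 0% = PAD4 with RCA probe and DMSO and 100% = probe without PAD4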
TDP2 inh = blocks human TDP2 phosphodiesterase activity; O95551; recombinant TDP2, T5PNP hydrolysis, p-nitrophenol absorbance 415 nm; inhibition, % at 12.8 µM; actives 0.34% (n = 370,000);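 active = inhibition above the mean of all tested compounds plus 3 SD, set per campaign, cut at about 25% in these data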;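 also: 0% = DMSO with enzyme and 100% = buffer with substrate but no TDP2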
Target sequence (O95551 whole entry, looked up): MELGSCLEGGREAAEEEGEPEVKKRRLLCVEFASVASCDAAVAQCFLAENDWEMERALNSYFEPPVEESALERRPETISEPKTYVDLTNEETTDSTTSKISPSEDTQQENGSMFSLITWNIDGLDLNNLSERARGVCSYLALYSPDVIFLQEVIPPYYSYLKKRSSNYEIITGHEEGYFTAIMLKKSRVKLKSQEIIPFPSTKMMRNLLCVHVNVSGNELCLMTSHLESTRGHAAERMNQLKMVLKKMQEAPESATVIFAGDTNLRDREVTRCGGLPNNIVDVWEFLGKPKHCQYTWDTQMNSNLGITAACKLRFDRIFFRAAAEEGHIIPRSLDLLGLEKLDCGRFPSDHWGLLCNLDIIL
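System – recombinant human TDP2 · Quantity – TDP2 enzyme at 120 nM final · Doses – single concentration, 12.8 µM nominal, with 1% DMSO · Incubation – 2 h at 37 °C · Measured by – epi absorbance of p-nitrophenol freed from T5PNP by hydrolysis · Read-out – % inhibition relative to enzyme-containing and enzyme-free wells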
GSTO1 inh = counter-screen for RBBP9 inhibitors: inhibitors of human GSTO1. P78417. actives 1.1% (n = 300,000). inhibition, % at 5.96 µM. recombinant GSTO1, activity-based probe fluorescence polarization;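 active = inhibition above the campaign mean inhibition plus 3 SD, cut at about 35% in these data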;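 also: 0% = GSTO1-1 with DMSO and 100% = wells lacking GSTO1-1 enzyme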
Target sequence (P78417 whole entry, looked up): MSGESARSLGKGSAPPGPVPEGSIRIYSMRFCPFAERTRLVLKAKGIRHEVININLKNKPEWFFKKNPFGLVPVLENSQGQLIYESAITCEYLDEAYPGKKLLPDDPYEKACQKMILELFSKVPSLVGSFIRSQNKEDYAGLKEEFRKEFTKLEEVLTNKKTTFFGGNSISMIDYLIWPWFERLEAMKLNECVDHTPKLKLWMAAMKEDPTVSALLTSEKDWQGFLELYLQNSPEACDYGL
* = called active by the depositor; i = inactive; · = no result shown. Sampled rows, rich in hits. Any-hit rate of the full collection: about 1.6%.

SMILES	HKDC1 inh	UCH37 DUB inh	CTSL1 counter	PAD4 inh	TDP2 inh	GSTO1 inh
COc1ccc(C(=O)CSc2nc3c(c(=O)n(C)c(=O)n3C)n2C)cc1	·	6	6	5	·	0
CC1=NN(c2ccccc2C(=O)O)C(=O)C1N=Nc1ccccc1 (centres undefined)	3	11	6	-5	-16	36*
O=C(NCCN1CCOCC1)c1ccc2c(c1)N(Cc1ccccc1)C(=O)CS2	-7	4	32*	-4	9	3
Cc1ccc(C=c2sc3nnc(-c4ccccc4Cl)n3c2=O)o1	·	4	·	·	·	·
Cc1ccc(-n2sc3ccccc3c2=O)cc1S(=O)(=O)N1CCCCC1	3	6	-2	25*	-12	9
CC(=O)Nc1ccc(NC(=S)NC(=O)C2CC2)cc1	1	·	30*	4	1	-1
CCC(CC)C(=O)OCC(=O)NC12CC3CC(CC(C3)C1)C2	-7	1	-4	-4	3	37*
Cc1nn(-c2ccccc2)c(N2CCCC2)c1C=NNC(=O)c1cc(-c2ccccc2)nc2ccccc12	·	4	·	·	·	·
O=C(NN=C/C=C/c1ccco1)c1cnccn1	·	25*	·	·	·	·
Cc1ccc(OC(C)C(=O)N=Nc2c(O)[nH]c3ccc([N+](=O)[O-])cc23)cc1 (centres undefined)	-8	3	-3	-4	21	36*
O=C(NCc1ccco1)/C(=C/c1ccccc1)NC(=O)c1ccco1	-7	1	5	6	6	2
C[C@@H]1O[C@@H](OC2C(O)C(OCCc3ccc(O)c(O)c3)OC(CO)C2OC(=O)/C=C/c2ccc(O)c(O)c2)[C@H](O)[C@H](O)[C@H]1O (some centres undefined)	·	·	2	0	·	54*
O=C(COC(=O)c1cc2ccccc2oc1=O)Nc1ccc(F)cc1F	-1	-9	31*	-6	9	-10
CN(Cc1ccccc1)C(=O)c1[nH]cnc1C(=O)N[C@@H](Cc1ccccc1)C(=O)OC(C)(C)C	0	35*	-4	-2	-10	-1
C/C(C=NN1CCN(c2ccccc2)CC1)=C/c1ccco1	·	1	·	·	·	·
CC(=NNC(=O)c1sc(=S)n(C)c1C)c1ccccc1	·	5	·	·	·	·
CN(C)C=Nc1nc(-c2ccc3c(c2)OCO3)cs1	·	26*	·	·	·	·
COc1ccc(C2CC(c3cccs3)=NN2c2nc(-c3ccccc3)cs2)cc1OC (centres undefined)	-21	-157	34*	-1	-1	-16
CCc1cc(C(=O)O)c(NC(=O)/C=C/c2ccc(OC)c(OC)c2)s1	-3	24*	0	-4	-11	-35
Cc1cc(Oc2ccc(-c3ccccc3)cc2)nc(N2CCOCC2)n1	2	5	-2	3	-4	3
COC(=O)CSc1nnc([C@H](CC(C)C)NC(=O)OC(C)(C)C)o1	-8	3	52*	-2	-21	-1
COc1cc(-n2nc(C)c3c2OC(N)=C(C#N)C3c2ccccc2)c(Cl)c(Br)c1O (centres undefined)	7	·	5	26*	48*	21
O=C1NCCN1C(=O)c1cccc(Cl)c1	-5	2	19*	-1	-1	0
CCOC(=O)/C(C#N)=N\Nc1cc(Cl)ccc1OC	0	·	32*	-3	3	7
CN=C1CC(C)(C)CC(=O)/C1=C(\O)CCCN1C(=O)c2ccccc2C1=O	·	1	·	·	·	·
SMILES	HKDC1 inh	UCH37 DUB inh	CTSL1 counter	PAD4 inh	TDP2 inh	GSTO1 inh
O=C(NNC(=O)c1cc(Cl)ccc1O)c1cccc(S(=O)(=O)N2CCOCC2)c1	-18	-1	3	-2	-1	37*
O=c1cc(-c2ccccc2Cl)oc2cccc(O)c12	-8	5	-1	5	-7	4
CC1Cc2ccccc2N1C(=O)c1cnc2n(c1=O)CCS2 (centres undefined)	-1	0	66*	1	6	3
COc1ccc(NC(=O)CSc2ccc3c4c(cccc24)C(=O)c2ccccc2-3)cc1	2	3	-3	4	8	3
O=C(CSCc1ccccc1)NN=Cc1ccc(OCC(=O)N2CCCCC2)cc1	·	5	·	·	·	·
COc1ccc(CCNC(=O)C(NC(=O)OCc2ccccc2)C(C)C)cc1OC (centres undefined)	-4	2	7	4	-6	-5
Cc1cc(C)nc(N=C(N)N2CCCCCC2)n1	·	-2	·	·	·	·
O=C(/C=C/Nc1ccc(F)cc1)c1ccc(Br)cc1	-12	-5	0	-2	-8	-3
COC(=O)c1ccccc1NC(=O)CSc1nc(C)cc(C)n1	-2	5	1	-3	7	7
O=c1oc2ccccc2cc1-c1csc(Cc2nc(-c3ccc(Cl)cc3)cs2)n1	-12	-117	-2	0	-3	1
O=C(NN=Cc1sc(=O)[nH]c1-[n+]1ccccc1)c1ccccc1[O-]	·	20*	·	·	·	·
COc1ccc(S(=O)(=O)N2CCOCC2)cc1NC(=O)CON=Cc1ccccc1OC(F)F	·	4	·	·	·	·
C#CCOCCOCCOCCNc1nc(N2CCN(C(=O)C(Cc3ccc(O)cc3)n3cc(C(N)CC(C)C)nn3)CC2)nc(N2CCN(C(=O)C(Cc3cc4ccccc4[nH]3)n3cc(C(N)Cc4ccc(O)cc4)nn3)CC2)n1 (centres undefined)	·	3	-2	-2	·	3
Cc1ccc2nc(NCCNC(=O)c3ccccc3)c(C#N)cc2c1	-3	-105	38*	-6	5	8
Cc1ccc(OCC(=O)NN=Cc2ccncc2)cc1	·	3	·	·	·	·
CC(=NNc1ccc(C#N)cc1[N+](=O)[O-])c1ccc(O)cc1	·	3	·	·	·	·
CCOC(=O)/C(C#N)=C1/C=CN(c2ccccc2)C=N1	-2	21*	5	-2	3	-4
C/C(=N\NC(N)=S)C1(C)CCCCC1	11	·	30*	-3	3	0
CC1(C)Cc2ccccc2C(=O)N1	-9	26*	0	-2	-11	-2
CN(C)CCCN(C(=O)c1ccc(Br)s1)c1nc2cc3c(cc2s1)OCCO3	-1	2	0	-1	-3	4
CC(=NNC(=O)c1ccccc1C)c1ccc(N2CCOCC2)cc1	·	7	·	·	·	·
CC1(OC(=O)c2ccc(Cl)nc2)C(=O)C=C2C=C(c3ccsc3)OC=C2C1=O (centres undefined)	·	·	-3	-5	·	24
COc1cc(C(=O)NCC(=O)NN=C(C)/C=C/c2ccccc2)cc(OC)c1OC	·	0	·	·	·	·
COc1cc(C(=O)NN=Cc2ccc3c(c2)c2ccccc2n3C)ccc1O	·	-136	·	·	·	·
Clc1ccc(C2=NN(c3ccccc3)C(c3ccco3)C2)cc1 (centres undefined)	-2	i	0	2	8	6
N#Cc1c(N2CCOCC2)nc(-c2ccco2)c2c1CCCC2	0	-135	42*	1	8	1

Bioassay records (PubChem)
